Measurements from ChEMBL document CHEMBL1153389, “Identification of novel antibacterial peptides by chemoinformatics and machine learning” (2009).

Columns and labels:
Format in all cases: functional
Pseudomonas aeruginosa [1] = assay: Antimicrobial activity against Pseudomonas aeruginosa H1001 expressing luciferase gene assessed as ratio antimicrobial IC50 for drug to Bac2A peptide by luminescence assay
Summary of the method: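 Peptides are made by SPOT synthesis on cellulose, cleaved, and the spots placed in plate wells. Overnight P. aeruginosa H1001 (fliC::luxCDABE) is diluted 1:500 in 100 mM Tris-HCl pH 7.3 with 20 mM glucose and added to the wells. After 30 min, serial dilutions (8 rows) are made. Luminescence is read at 4 h. IC50 is taken from a sigmoid fit and expressed relative to Bac2A run in the same series.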

[2] = system: Stenotrophomonas maltophilia; assay: Antimicrobial activity against Pseudomonas maltophilia ATCC 13637 after overnight incubation by broth microdilution method
Summary of the method: (§1)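 Modified broth microdilution. Peptides are serially diluted in 0.01% acetic acid with 0.2% BSA at 10-fold the final concentration, then added to MH medium in polypropylene plates. Bacteria from an overnight culture are added to a final (2-7) × 10^5 CFU/mL. Plates are incubated overnight at 37 °C. MIC is the lowest concentration with no visible growth.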

Staphylococcus aureus [3] = assay: Antimicrobial activity against methicillin-resistant Staphylococcus aureus C623 after overnight incubation by broth microdilution method
Summary of the method: (§2)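 Modified broth microdilution in polypropylene 96-well plates with Mueller-Hinton (MH) medium. Bulk-synthesized peptides were serially diluted at 10-fold final strength in 0.01% acetic acid with 0.2% BSA, then added 1:10 to MH. Inoculum came from an overnight culture at a final (2-7) × 10^5 CFU/mL. Plates were incubated overnight at 37 °C. MIC was the lowest concentration with no visible growth.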

Enterococcus faecium [4] = assay: Antimicrobial activity against vancomycin-resistant Enterococcus faecium mic80(VanA) isolate after overnight incubation by broth microdilution method; summary of the method: as §2
Klebsiella pneumoniae [5] = assay: Antimicrobial activity against extended-spectrum beta-lactamase-resistant Klebsiella pneumoniae 61962 after overnight incubation by broth microdilution method; summary of the method: as §2
Escherichia coli [6] = assay: Antimicrobial activity against extended-spectrum beta-lactamase producing Escherichia coli 63103 after overnight incubation by broth microdilution method; summary of the method: as §1
Enterococcus faecium [7] = assay: Antimicrobial activity against vancomycin-resistant Enterococcus faecium t62764(VanB) isolate after overnight incubation by broth microdilution method; summary of the method: as §2
Pseudomonas aeruginosa [8] = assay: Antimicrobial activity against Pseudomonas aeruginosa LES400 after overnight incubation by broth microdilution method; summary of the method: as §2
Pseudomonas aeruginosa [9] = assay: Antimicrobial activity against Pseudomonas aeruginosa H1027 after overnight incubation by broth microdilution method; summary of the method: as §1
Klebsiella pneumoniae [10] = assay: Antimicrobial activity against extended-spectrum beta-lactamase-resistant Klebsiella pneumoniae 63575 after overnight incubation by broth microdilution method; summary of the method: as §2
Enterobacter cloacae = assay: Antimicrobial activity against class C chromosomal beta lactamase expressing Enterobacter cloacae 218R after overnight incubation by broth microdilution method; summary of the method: as §1
Enterococcus faecalis [11] = assay: Antimicrobial activity against vancomycin-resistant Enterococcus faecalis f43559 (VanB) isolate after overnight incubation by broth microdilution method; summary of the method: as §2
Enterococcus faecalis [12] = assay: Antimicrobial activity against Enterococcus faecalis ATCC 29212 after overnight incubation by broth microdilution method; summary of the method: as §1
Pseudomonas aeruginosa [13] = assay: Antimicrobial activity against Pseudomonas aeruginosa H103 after overnight incubation by broth microdilution method; summary of the method: as §1
Pseudomonas aeruginosa [14] = assay: Antimicrobial activity against Pseudomonas aeruginosa H1030 after overnight incubation by broth microdilution method; summary of the method: as §2
Staphylococcus aureus [15] = assay: Antimicrobial activity against Staphylococcus aureus ATCC 25923 after overnight incubation by broth microdilution method; summary of the method: as §2
Enterococcus faecalis [16] = assay: Antimicrobial activity against vancomycin-resistant Enterococcus faecalis w6190(VanA) isolate after overnight incubation by broth microdilution method; summary of the method: as §2
Escherichia coli [17] = assay: Antimicrobial activity against extended-spectrum beta-lactamase producing Escherichia coli 64771 after overnight incubation by broth microdilution method; summary of the method: as §1

Substance | Ratio IC50 (Pseudomonas aeruginosa [1]) | further results
H-VRIVRVRIR-OH | 2.22 | –
H-VSGNWRGSR-OH | 8.54 | –
H-VVLKIVRRF-OH | 25 | MIC [2]: 60 µM; MIC (Staphylococcus aureus [3]): 241 µM; MIC (Enterococcus faecium [4]): 241 µM; MIC (Klebsiella pneumoniae [5]): > 241 µM; MIC (Escherichia coli [6]): > 241 µM; MIC (Enterococcus faecium [7]): 60 µM; MIC (Pseudomonas aeruginosa [8]): > 241 µM; MIC (Pseudomonas aeruginosa [9]): 241 µM; MIC (Klebsiella pneumoniae [10]): > 241 µM; MIC (Enterobacter cloacae): 241 µM; MIC (Enterococcus faecalis [11]): > 241 µM; MIC (Enterococcus faecalis [12]): 241 µM; MIC (Pseudomonas aeruginosa [13]): > 241 µM; MIC (Pseudomonas aeruginosa [14]): > 241 µM; MIC (Staphylococcus aureus [15]): 241 µM; MIC (Enterococcus faecalis [16]): > 241 µM; MIC (Escherichia coli [17]): 241 µM
H-WGGHKRRGW-OH | 6.19 | –
H-WGKRRGWNT-OH | 7.91 | –
H-WGRGGWTNR-OH | 25 | –
H-WGRTRWSSR-OH | 9.64 | –
H-WHGGQKWRK-OH | 8.5 | –
H-WHGVRWWKW-OH | 2.5 | –
H-WHYRSQVGR-OH | 6.65 | –
H-WIRKRSRIF-OH | 3.39 | –
H-WKRWKWWKR-OH | 0.25 | –
H-WKRWRWIRW-OH | 0.28 | –
H-WRFKVLRQR-OH | 7.08 | –
H-WRNRKVVWR-OH | 6.79 | –
H-WRRWWKWWR-OH | 0.23 | –
H-WRWRWWKRW-OH | 0.28 | –
H-WRWWKWWRR-OH | 0.23 | –
H-WRWWWKKWR-OH | 0.19 | –
H-WRWYWWKKR-OH | 0.22 | –
H-WSQNVRTRI-OH | 5.71 | –
H-WVKVWKYTW-OH | 5.64 | –
H-WVRFVYRYW-OH | 2.15 | –
H-YQRLFVRIR-OH | 25 | –
